According to ChEMBL document CHEMBL1132554, “Inhibition of Trypanosoma cruzi trypanothione reductase by acridines: kinetic studies and structure-activity relationships” (J Med Chem, 1999):

biological target: T1, Trypanothione reductase (Trypanosoma cruzi, UniProt P28593); assay: The mixed type inhibitory activity against trypanothione reductase was evaluated from Lineweaver Burk plots and Cornish-Bowdwn plots.; details: not given
T1 sequence (P28593 whole entry): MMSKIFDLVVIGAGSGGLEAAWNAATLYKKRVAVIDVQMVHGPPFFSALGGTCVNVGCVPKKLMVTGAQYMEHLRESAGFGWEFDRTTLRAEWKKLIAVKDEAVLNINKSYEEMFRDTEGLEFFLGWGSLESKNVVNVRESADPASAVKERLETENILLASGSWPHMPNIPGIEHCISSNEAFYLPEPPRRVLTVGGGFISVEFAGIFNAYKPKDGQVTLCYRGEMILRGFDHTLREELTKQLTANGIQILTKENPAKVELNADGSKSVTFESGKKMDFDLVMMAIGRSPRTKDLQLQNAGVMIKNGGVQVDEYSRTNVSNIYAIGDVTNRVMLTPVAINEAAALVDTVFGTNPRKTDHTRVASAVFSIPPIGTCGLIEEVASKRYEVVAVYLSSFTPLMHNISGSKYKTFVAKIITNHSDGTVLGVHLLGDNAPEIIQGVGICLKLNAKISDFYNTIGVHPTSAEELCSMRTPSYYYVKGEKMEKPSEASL

Ki [µM] | Compound
21 | CCN(CC)CCCCSc1c2ccc(Cl)cc2nc2ccc(OC)cc12
83 | CCN(CC)CCSc1c2ccc(Cl)cc2nc2ccc(OC)cc12

biological target: T1, Trypanothione reductase; assay: The competitive inhibitory activity against trypanothione reductase was evaluated from Lineweaver Burk plots; details: read-out: Ki app
Method in brief: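 Recombinant T. cruzi TR purified from E. coli SG5, 7–10 mU per assay, at 25 °C in 40 mM Hepes, 1 mM EDTA, pH 7.5 with 100 µM NADPH. TS2 varied without inhibitor and at two inhibitor levels. Each point was measured at least twice. Apparent Ki is the mean of Ki,slope values from Lineweaver–Burk plots at each [I].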

Ki [µM] | Compound
43 | Nc1c2ccccc2nc2cc(Cl)ccc12
5.5 | CCN(CC)CCCCC(C)Nc1c2ccc(Cl)cc2nc2ccc(OC)cc12 (centres undefined)
11 | CCN(CC)CCCCC(C)Nc1c2ccccc2nc2cc(Cl)ccc12 (centres undefined)
27 | CCN(CC)CCCC(C)Nc1c2ccccc2nc2ccc(OC)cc12 (centres undefined)
10 | CCN(CC)CCCC(C)Nc1c2ccccc2nc2cc(Cl)ccc12 (centres undefined)
80 | Nc1c2c(nc3cc(Cl)ccc13)CCCC2
7 | COc1ccc2nc3cc(Cl)ccc3c(N)c2c1
19 | CCN(CC)CCCC(C)Nc1c2ccc(Cl)cc2nc2ccc(OC)cc12 (centres undefined) [QUINACRINE]
140 | Nc1c2c(nc3ccccc13)CCCC2 [TACRINE]

Compound | Ki [µM]
Nc1c2ccccc2nc2ccccc12 [AMINACRINE] | 38

biological target: T1, Trypanothione reductase; assay: The mixed type inhibitory activity against trypanothione reductase was evaluated from Lineweaver Burk plots; details: not given

Ki [µM] | Compound
67 | CCN(CC)CCCCSc1c2ccc(Cl)cc2nc2ccc(OC)cc12
37 | CCN(CC)CCSc1c2ccc(Cl)cc2nc2ccc(OC)cc12
